# Assay outcomes from PubChem.
# SENP8 block-1 – blocks the human protease SENP8; 1.2% of 330,000 active; inhibition, % at 10 µM; Q96LD8; purified SENP8, Z-RLRGG-aminoluciferin cleavage, luminescence; AID 2540; in the data active = inhibition above about 50%
# Target sequence (Q96LD8 whole entry, looked up): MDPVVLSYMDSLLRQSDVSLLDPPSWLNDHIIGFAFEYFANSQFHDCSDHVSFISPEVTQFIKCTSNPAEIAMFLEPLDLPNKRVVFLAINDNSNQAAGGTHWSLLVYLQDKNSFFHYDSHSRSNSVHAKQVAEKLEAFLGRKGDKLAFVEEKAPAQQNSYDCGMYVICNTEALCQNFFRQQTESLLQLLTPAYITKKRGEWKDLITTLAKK
# SENP7 block – blocks the human protease SENP7; AID 434973; 1.5% of 330,000 active; recombinant SENP7, Z-RLRGG-aminoluciferin luminescence, 40 min; inhibition, % at 5 µM;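 active = inhibition above about 50% at the single test dose, limit read from the data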
# Target sequence (Q9BQF6 706-1050 limits assumed): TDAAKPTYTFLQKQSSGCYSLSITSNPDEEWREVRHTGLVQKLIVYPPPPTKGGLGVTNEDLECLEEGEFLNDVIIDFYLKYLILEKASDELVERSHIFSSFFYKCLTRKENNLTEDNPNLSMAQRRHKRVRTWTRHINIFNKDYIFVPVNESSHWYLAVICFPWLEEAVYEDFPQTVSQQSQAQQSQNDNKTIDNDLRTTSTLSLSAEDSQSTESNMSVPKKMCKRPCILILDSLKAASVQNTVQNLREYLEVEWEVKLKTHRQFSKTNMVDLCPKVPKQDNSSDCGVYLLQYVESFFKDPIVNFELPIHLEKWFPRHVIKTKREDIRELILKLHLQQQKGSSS
# SENP8 block-2 – inhibitors of human SENP8 protease | Q96LD8 | AID 602440 | recombinant SENP8, Nedd8 substrate fluorescence | inhibition, % at 20 µM | 0.64% of 360,000 active; in the data active = inhibition mostly above about 40%, no sharp cut-off; inactive = mostly below about 27%
# SENP1 FRET inh – inhibitors of human SENP1 SUMO protease catalytic domain; recombinant SENP1 catalytic domain, CyPet-SUMO1-YPet FRET cleavage; inhibition, % at 10 µM; 0.21% of 360,000 active;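 active = inhibition at least 30% at 10 µM, raw YFP signal under a set limit, fluorescence ratio 0.5 to 1.5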
#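 Assay system – human recombinant His6-tagged SENP1 catalytic domain enzyme · Input – SENP1 enzyme, 20 pM final · Buffer or medium – Tris pH 8 buffer plus EDTA, NaCl, BME, BSA, NP40, catalase · Schedule – 50 min reaction at room temperature · Technique – FRET read of cyan and yellow fluorescence · Control set – no-enzyme wells low, DMSO-plus-enzyme wells high control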
# SENP6 inh – blocks the human protease SENP6 | Recombinant SENP6 catalytic domain, aminoluciferin luminescence | inhibition, % at 10 µM | 1.8% of 330,000 active | AID 2599;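 active = inhibition above about 50% at the single tested dose, limit read from the data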
# SENP8 confirm – confirmation of human SENP8 protease inhibitors | shares compounds with SENP7 block | 40% of 6,200 active | inhibition, % at 12.5 µM | Recombinant SENP8, Z-RLRGG-aminoluciferin luminescence, 60 min;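 active = mean inhibition across replicates above about 50%, limit read from the data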
# SENP6 conf – human SENP6 inhibition, confirmed. 58% of 6,200 active. shares compounds with SENP7 block. inhibition, % at 12.5 µM. recombinant SENP6, Z-RLRGG-aminoluciferin luminescence. AID 488915
# SENP7 conf – confirmation of human SENP7 protease inhibitors | shares compounds with SENP7 block | recombinant SENP7, Z-RLRGG-aminoluciferin luminescence, 40 min | inhibition, % at 12.5 µM | 69% of 6,200 active
# Casp3 select – selectivity test for SENP inhibitors: human caspase-3 inhibition; shares compounds with SENP7 block; purified caspase-3, Z-DEVD-aminoluciferin luminescence, 60 min; inhibition, % at 12.5 µM; 60% of 6,200 active; AID 488918;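 active = mean inhibition above about 50%, limit read from the data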
# Luc interf – counter-screen for SENP inhibitors: luminescence interference. 39% of 6,200 active. inhibition, % at 12.5 µM. Pre-incubated SENP8/Z-RLRGG-aminoluciferin, luciferase luminescence interference. shares compounds with SENP7 block;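 active = mean inhibition above about 50% when retested at one dose, limit read from the data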
# A number is an active result; i = inactive; nt = not tested or not shown. This is a sample that favours compounds with a hit; in the whole collection about 2.5% have one here.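 The calls were made as follows, unless noted: active = mean inhibition above about 50% in the one-dose retest (limit read from the data); inactive = the rest.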
SMILES,SENP8 block-1,SENP7 block,SENP8 block-2,SENP1 FRET inh,SENP6 inh,SENP8 confirm,SENP6 conf,SENP7 conf,Casp3 select,Luc interf
COc1ccc(Cl)cc1S(=O)(=O)NCCCn1ccnc1,i,i,i,i,53,i,i,i,i,i
COCCCN1C(=O)C(CC(=O)NCc2ccco2)CC(C(=O)N(C(C)C)C(C)C)=C1C (stereo not drawn),nt,nt,i,i,nt,nt,nt,nt,nt,nt
Clc1ccccc1/C=C/c1ccnc2ccccc12,i,i,i,i,i,nt,nt,nt,nt,nt
Cc1[nH][nH]c(=O)c1C(c1ccc(-c2ccc(C(=O)O)cc2)o1)c1c(C)[nH][nH]c1=O,nt,nt,i,i,nt,nt,nt,nt,nt,nt
CC(=O)Nc1ccc(S(=O)(=O)Nc2ccc3nc(C)sc3c2)cc1,i,i,i,i,i,nt,nt,nt,nt,nt
COc1ccc(-c2cc3c(nn2)-c2ccccc2C3=O)cc1,96.1,99.1,42.7,i,97.1,i,i,i,i,i
O=c1c2cc(Br)ccc2nc(-c2ccccc2)n1O,i,i,i,i,62,65,61,84,61,72
O=C(Nc1c(-c2ccccc2)[nH][nH]c1=O)c1ccc2ccccc2c1,nt,nt,i,i,nt,nt,nt,nt,nt,nt
CCOC(=O)CCS(=O)(=O)c1ccc(-c2ccc(S(=O)(=O)CCC(=O)OCC)cc2)cc1,i,58,i,i,i,i,i,i,i,i
CCCC1NC(=O)c2cccnc2-n2c1nc1ccc(OC)cc1c2=O (stereo not drawn),nt,nt,i,i,nt,nt,nt,nt,nt,nt
Cc1cccc(OCc2nnc(SC(C)C(=O)O)n2-c2ccccc2)c1 (stereo not drawn),i,i,i,i,i,nt,nt,nt,nt,nt
Oc1c(Br)cc(/C=N/Nc2nncc3ccccc23)cc1Br,68.8,i,nt,nt,71.7,i,i,i,i,i
COc1cc(OC)cc(C(=O)Nc2ccc(NC(=O)c3ccco3)c(C)c2)c1,93.6,96.0,i,i,97.9,i,95.3,100.8,95.9,85.9
Cc1ccc2oc(-c3cccc(N)c3)nc2c1,93.9,98.1,i,i,96.9,i,96.6,102.5,94.2,58.5
Cc1cccc(CS(=O)(=O)Cc2ccc(C(=O)NC3CCCC3)o2)c1,i,i,i,i,i,nt,nt,nt,nt,nt
CCCCNC(=O)C(NC(=O)c1cccnc1OC)C(=O)c1ccccc1 (stereo not drawn),nt,nt,i,i,nt,nt,nt,nt,nt,nt
CC(=O)c1c(C)[nH]c(C(=O)Nc2ccc3c(c2)OCCO3)c1C,i,58,i,i,58,57,53,84,75,60
COc1cccc(-c2nc(-c3cccs3)no2)c1,83,92,i,i,90,i,87,98,70,62
Cc1ccccc1OCC(O)Cn1c(=N)n(Cc2ccccc2)c2ccccc21 (stereo not drawn),i,51,i,i,i,i,i,i,i,i
O=[N+]([O-])c1ccc(-c2nc(Cl)c3c(n2)CCCC3)o1,nt,nt,i,i,nt,nt,nt,nt,nt,nt
NC(=O)c1sc2nc3c(cc2c1N)CCC3,i,i,i,i,i,nt,nt,nt,nt,nt
Cc1ccc(C(=O)CCc2ccc(N)cc2)cc1,i,i,i,i,i,nt,nt,nt,nt,nt
O=c1c2ccccc2nc(-c2ccco2)n1Cc1ccccc1,63,69,i,i,77,79,76,89,78,77
NC(=O)c1ccsc1NC(=O)CCc1ccccc1,i,i,i,i,i,nt,nt,nt,nt,nt
CCOC(=O)CSC1=NC(=O)/C(=C/c2ccc(OC)cc2)S1,i,i,i,i,77.0,i,i,i,i,i
SMILES,SENP8 block-1,SENP7 block,SENP8 block-2,SENP1 FRET inh,SENP6 inh,SENP8 confirm,SENP6 conf,SENP7 conf,Casp3 select,Luc interf
CC1CCN(S(=O)(=O)N2CCC(C(=O)NC(C)c3ccccc3)CC2)CC1 (stereo not drawn),nt,nt,i,i,nt,nt,nt,nt,nt,nt
Nc1nc2ccccc2n1/N=C/c1ccc(Br)cc1,67,i,i,i,76,60,63,90,i,i
O=C(c1ccccc1-c1nc(-c2ccc(Cl)cc2)no1)N1CCCC1,i,i,i,i,i,nt,nt,nt,nt,nt
CCSc1nc2ccccc2[nH]1,i,i,i,i,i,nt,nt,nt,nt,nt
CC(=O)Oc1cccc(/C=C2\C=C(c3ccc(C)cc3)OC2=O)c1,i,i,i,i,i,nt,nt,nt,nt,nt
NC(=O)c1ccc(-c2noc(-c3ccccc3F)n2)cc1,66,77,i,i,74,i,63,77,69,i
Cc1ccc(C(=O)O/N=C(\N)c2nonc2N)cc1,97,101,i,i,98,98,98,101,97,97
Cc1nc(-c2cc(-c3ccc(Cl)cc3)no2)cs1,68,92,i,i,76,i,i,i,i,i
CCOc1ccc(-c2cc(C(=O)Nc3cc(OC)c(OC)c(OC)c3)[nH]n2)c(C)c1,nt,nt,i,i,nt,nt,nt,nt,nt,nt
Cc1cccc(NC(=O)c2cc3ccccc3o2)c1,87,94,i,i,94,i,94,101,91,92
COc1ccc(Cn2c(/C=C/c3ccccc3)nc3ccccc32)cc1,81,88,i,i,89,90,91,99,71,i
Cc1[nH]n(-c2ccc([N+](=O)[O-])cc2)c(=O)c1C=NCCc1c[nH]c2ccccc12,i,i,i,i,i,nt,nt,nt,nt,nt
c1ccc(Nc2nc(-c3cccs3)cs2)nc1,94,83,i,i,92,96,97,102,88,94
CC(=O)c1sc(NC(=O)c2oc3ccc(F)cc3c2C)nc1C,56.6,80.5,i,i,i,i,i,i,50.5,i
Cc1ccccc1C(=O)Nc1ccc(Br)c(C)n1,i,66,i,i,59,61,62,87,65,58
Cn1nnc(NC(=O)c2cccc(F)c2)n1,i,i,i,i,51,i,i,i,i,i
CCN1CCN(c2ncnc3c2cnn3-c2ccccc2)CC1,i,i,i,i,i,nt,nt,nt,nt,nt
CN1OC[C@@H]2CN(C(=O)NC3CCCCC3)[C@H](c3ccc(N4CCCCC4)cc3)C[C@@H]21,nt,nt,i,i,nt,nt,nt,nt,nt,nt
Cc1ccc(-c2cc(C(F)(F)F)c(C#N)c(=O)[nH]2)cc1,68.2,i,i,i,76.0,64.6,66.2,57.2,60.9,i
Cc1noc(C)c1C(=O)OC(C)C(=O)c1ccc(C(C)(C)C)cc1 (stereo not drawn),nt,nt,i,i,nt,nt,nt,nt,nt,nt
CSc1nc2ccc(NC(=O)c3ccc(=O)n(C)n3)cc2s1,71,84,i,i,92,i,i,61,55,i
COc1ccc(C(=O)COC(=O)c2cccs2)cc1,92,100,i,i,94,94,95,102,96,93
